Measurements pooled from the literature.
Target: Megakaryocyte-associated tyrosine-protein kinase (MATK, Homo sapiens, UniProt P42679)
Residues used in one study (P42679 1-507): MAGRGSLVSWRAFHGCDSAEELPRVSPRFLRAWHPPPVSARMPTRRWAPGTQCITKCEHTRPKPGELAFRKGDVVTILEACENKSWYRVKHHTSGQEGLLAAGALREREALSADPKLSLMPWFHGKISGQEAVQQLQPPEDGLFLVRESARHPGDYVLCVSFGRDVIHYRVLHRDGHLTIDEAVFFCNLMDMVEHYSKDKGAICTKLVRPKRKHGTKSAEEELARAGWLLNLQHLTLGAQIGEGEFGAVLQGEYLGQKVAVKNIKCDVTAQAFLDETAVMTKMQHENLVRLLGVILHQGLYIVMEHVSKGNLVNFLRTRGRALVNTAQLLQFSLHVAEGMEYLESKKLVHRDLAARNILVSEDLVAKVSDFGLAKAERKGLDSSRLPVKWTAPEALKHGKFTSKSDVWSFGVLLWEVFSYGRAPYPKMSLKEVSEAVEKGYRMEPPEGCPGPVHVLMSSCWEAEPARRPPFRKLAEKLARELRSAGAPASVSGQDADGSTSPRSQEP

SMILES | test | conditions | quantity | result
Nc1ncnc2occ(-c3ccc(NC(=O)Nc4cc(C(F)(F)F)ccc4F)cc3)c12 | cell-free assay, inhibitor | 20 µM | remaining signal | 13%
Cc1sc(C(=O)NC2COC2)cc1-n1cc(NC(=O)Nc2c(F)cccc2Cl)cn1 | enzyme activity, inhibitor | 10 µM | remaining activity | 97.8%
CC1=C(C#N)C(c2ccc3c(c2)c(NC(=O)c2ccccc2C)nn3C)C(C#N)=C(C)N1 | cell-free assay, competition with immobilised ligand | 1 µM | remaining binding | 79%
O=C1Nc2ccc(Cl)cc2C1=Cc1cc(Cl)c(O)c(Cl)c1 | cell-free assay | 0.5 µM | remaining signal | 82.2%
COc1cc2ncnc(Nc3ccc(Oc4ccccc4)c(C)c3C)c2cc1OC | enzyme activity, inhibitor | 1 µM | inhibition | -2%
O=C1NC(=O)c2cc(Nc3ccc(F)cc3)c(Nc3ccc(F)cc3)cc21 | cell-free assay | 0.5 µM | remaining signal | 93.5%
O=c1nc(-c2ccccn2)sc2ccccc12 | binding, competition with immobilised ligand | 1 µM | remaining binding | 100%
O=C(Nc1cnn(-c2csc(C(=O)NC3COC3)c2)c1)Nc1c(F)cccc1Cl | enzyme activity, inhibitor | 5 µM | remaining activity | 100%
Cc1ccc(C(=O)Nc2ccc(CN3CCN(C)CC3)c(C(F)(F)F)c2)cc1C#Cc1cnc2cccnn12 | enzyme activity, inhibitor | 23.5 nM | remaining activity | 52%
CC(C)(C)c1nc(-c2cccc(NS(=O)(=O)c3c(F)cccc3F)c2F)c(-c2ccnc(N)n2)s1 | enzyme activity, inhibitor, radiometric | 1 µM | remaining activity | 90%
O=C(O)[C@@H]1[C@@H](Cn2nnc3ccccc3c2=O)CC[C@H]1C(=O)c1ccc(OCCC2CCOCC2)cc1 | cell-free assay, competition with immobilised ligand | 1 µM | remaining binding | 95%
CCCS(=O)(=O)Nc1ccc(F)c(C(=O)c2c[nH]c3ncc(-c4ccc(Cl)cc4)cc23)c1F | enzyme activity, inhibitor | 1 µM | inhibition | < 20%
